Reference: ChEMBL document CHEMBL4402514, “Norepinephrine-Transporter-Targeted and DNA-Co-Targeted Theranostic Guanidines” (J Med Chem, 2020)

Experiments:
[1] = Toxicity in NCR nu/nu mouse xenografted with human BE(2)-C cells assessed as effect on hemoglobin level at 8.41 +/- 0.32 mBq measured up to 166 hrs
Outline: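 Athymic Ncr nu/nu female and male mice bearing subcutaneous BE(2)-C xenografts were randomized by lottery to untreated control or a single intratumor injection of 125I-guanidine (8.4 ± 0.3 MBq/mouse). Blood hemoglobin was measured in both groups and compared with the normal adult mouse range. Treated mice were terminated 14 days after injection.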

[2] = molecular target: T1, Sodium-dependent noradrenaline transporter (Homo sapiens, UniProt P23975); test: Substrate activity at NET in human BE(2)-C cells assessed as inhibition of drug uptake by measuring MIBG IC50 incubated for 1 hr in presence of nonradioactive MIBG at 4 degC by filtration based gamma counting method; type: cell-based
T1 sequence (P23975 whole entry): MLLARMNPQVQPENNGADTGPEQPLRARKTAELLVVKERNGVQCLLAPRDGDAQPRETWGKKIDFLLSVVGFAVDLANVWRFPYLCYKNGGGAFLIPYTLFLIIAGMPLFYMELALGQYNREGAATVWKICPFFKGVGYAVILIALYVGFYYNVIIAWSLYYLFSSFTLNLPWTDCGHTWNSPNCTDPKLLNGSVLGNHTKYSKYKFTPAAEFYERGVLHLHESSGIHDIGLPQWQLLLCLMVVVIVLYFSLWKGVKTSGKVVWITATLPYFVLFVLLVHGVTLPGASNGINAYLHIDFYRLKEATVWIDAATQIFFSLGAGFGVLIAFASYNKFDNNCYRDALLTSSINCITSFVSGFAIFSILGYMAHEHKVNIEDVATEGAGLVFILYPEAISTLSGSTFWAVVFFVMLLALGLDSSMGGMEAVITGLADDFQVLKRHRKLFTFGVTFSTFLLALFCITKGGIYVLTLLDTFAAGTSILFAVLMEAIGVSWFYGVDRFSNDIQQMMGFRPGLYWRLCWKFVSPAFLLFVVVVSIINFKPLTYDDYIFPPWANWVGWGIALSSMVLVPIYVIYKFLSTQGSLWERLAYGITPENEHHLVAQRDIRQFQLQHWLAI

[3] = Stability in human SK-N-SH cells assessed as parent compound level after 24 hrs by HPLC analysis; type: ADME, cell-based; details: read-out: Stability
Outline: (§1)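 The compound was incubated 24 h in cell culture medium without cells or with SK-N-SH cells. Intact compound and 125IUdR catabolite were quantified by radio-HPLC on a C18 column at 0.8 mL/min, with a 0–95% CH3CN gradient over 50 min and 95% for 20 min.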

[4] = Ratio of tumor to blood concentration in NCR nu/nu mouse xenografted with human BE(2)-C cells at 0.33 +/- 0.05 MBq administered intratumorally after 24 hrs by gamma counting method; type: ADME, tissue-based; details: tumour, other
Outline: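 Athymic Ncr nu/nu female and male mice bearing subcutaneous BE(2)-C xenografts received intratumor injections of the 125I agent. Tissues, tumor and blood were collected at 24 h and counted for radioactivity, expressed as %ID/g. Tumor-to-blood ratios were derived.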

[5] = Drug uptake in human SK-N-SH cells assessed as level of 125I-incorporation into DNA incubated 1 hr followed by compound washout with non-radioactive medium/PBS and measured after 23 hrs by gamma counting method relative to control; type: ADME, cell-based
Outline: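 SK-N-SH cells exposed to the 125I-labelled guanidine for 1 h, then washed with nonradioactive medium and PBS. Cells were either processed at once (1 h) or given fresh nonradioactive medium and returned to the incubator for 23 h (24 h). Subcellular fractions (cytoplasm, DNA) were counted by γ-counter. Values are mean and SD, n ≥ 3.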

[6] = Drug uptake in human BE(2)-C cells assessed as level of 125I-incorporation into DNA after 1 hr and followed by compound washout with non-radioactive medium/PBS and measured immediately by gamma counting method relative to control; type: ADME, cell-based
Outline: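 BE(2)-C cells were treated with radioiodinated guanidine for 1 h, washed with nonradioactive medium and PBS. They were processed immediately or returned to the incubator for a further 23 h. 125I in the DNA fraction was gamma-counted. Values are average (n ≥ 3) ± SD.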

[7] = system: BE(2)-C; test: Antitumor activity against human BE(2)-C cells xenografted with NCR nu/nu mouse assessed as doubling time at 8.4 +/- 0.3 mBq administered intratumorally measured up to 7 days (reference value: 2.4 days); type: functional
Outline: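 Athymic Ncr nu/nu female and male mice bearing subcutaneous BE(2)-C xenografts were randomized by lottery into untreated control and treatment groups. Treatment was a single intratumor injection of 8.4 ± 0.3 MBq/mouse. Tumor volumes were followed to day 7 (controls) or day 14. Doubling times were calculated from day 0 to 7 and day 0 to 14. Values are average ± std err.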

[8] = molecular target: T1, Sodium-dependent noradrenaline transporter; test: Substrate activity at NET in human SK-N-SH cells assessed as inhibition of drug uptake by measuring MIBG IC50 incubated for 1 hr in presence of nonradioactive MIBG by gamma counting method; type: cell-based
Outline: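 Exponentially growing SK-N-SH monolayers (endogenous NET) were exposed for 1 h to 125I-labelled guanidine plus nonradioactive MIBG over a range of concentrations. Cell-associated 125I was counted in a γ-counter, and the MIBG IC50 was estimated.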

[9] = Drug level in human SK-N-SH cells DNA at 40 +/- 0.5 kBq/mL after 1 hr and followed by compound washout with non-radioactive medium/PBS and measured immediately by gamma counting method relative to control; type: ADME, cell-based
Outline: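 SK-N-SH cells were exposed 1 h to 125I compound (≈39–40 kBq/mL), then washed with nonradioactive medium and PBS. Cells were processed immediately (1 h) or re-incubated in fresh medium for 23 h (24 h). Cytoplasmic, nuclear and DNA fractions were gamma-counted.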

[10] = molecular target: T1, Sodium-dependent noradrenaline transporter; test: Substrate activity at NET in human SK-N-SH cells assessed as inhibition of drug uptake by measuring MIBG IC50 incubated for 1 hr in presence of nonradioactive MIBG at 37 degC by filtration based gamma counting method; type: cell-based
Outline: (§2)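 This was a cell-suspension competition assay. SK-N-SH cells in suspension were incubated with 125I-guanidine and graded nonradioactive MIBG, and uptake was read by filtration and γ-counting. Runs were done at 37 °C, or at 4 °C after cooling the cells on ice. The MIBG IC50 was estimated from the inhibition curves.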

[11] = system: SK-N-SH; test: Anticlonogenic activity against human SK-N-SH cells assessed as number of colonies at 40 +/- 0.5 kBq/mL kBq/mL after 24 hr by crystal violet staining based assay; type: functional
Outline: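 SK-N-SH cells exposed for 1 h to 125I-MIBG (39.3 ± 0.3 kBq/mL extracellular) or IDG (40 ± 0.5 kBq/mL). For the 1 h group, cells were washed with nonradioactive medium and PBS, harvested with trypsin and replated for the clonogenic assay. For the 24 h group, cells were washed, given fresh nonradioactive medium and incubated a further 23 h before plating. Colonies were counted.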

[12] = system: SK-N-SH; test: Anticlonogenic activity against human SK-N-SH cells assessed as inhibition of reproductive integrity at 35 kBq/mL after 14 days by crystal violet staining based assay relative to control; type: functional; design: scale not given: the % may be the effect or the level left
Outline: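 SK-N-SH cells exposed to 125I guanidine for 24 h, then harvested, replated at 500 live cells/flask and grown in nonradioactive medium for 14 days (up to 21 days at the highest levels). Colonies were stained with crystal violet and counted. Values are average (n ≥ 3) ± SD.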

[13] = molecular target: T1, Sodium-dependent noradrenaline transporter; test: Substrate activity at NET in human SK-N-SH cells assessed as inhibition of drug uptake by measuring MIBG IC50 incubated for 1 hr in presence of nonradioactive MIBG at 4 degC by filtration based gamma counting method; type: cell-based; outline: as §2
[14] = Stability in EMEM medium assessed as intact compound level incubated for 24 hrs by HPLC analysis; type: physicochemical; details: read-out: Stability; outline: as §1
[15] = Partition coefficient, logP of compound; type: physicochemical; details: octanol/water
[16] = Half life in EMEM medium by HPLC analysis; type: physicochemical

- IC50 [2]: 23.9 µM
- remaining at 24 h [3]: 33%
- Ratio [4]: 161
- Drug uptake [5]: > 97%
- Drug uptake [6]: 93%
- IC50 [8]: 76.2 µM
- Drug uptake [9]: 70 to 80%
- IC50 [10]: 35.2 µM
- IC50 [13]: 22 µM
- remaining at 24 h [14]: 86%
- logP [15]: -0.2
- half-life [16]: 4.58 days
SMILES: N=C(N)NCCCCCC(=O)O[C@H]1C[C@H](n2cc([125I])c(=O)[nH]c2=O)O[C@@H]1CO
- Activity [1]: Non-Toxic
- Time [7]: 14.9 days
- Activity [11]: 97
- Activity [12]: >90%
